Test results: ChEMBL document CHEMBL4038330, “Discovery of Potent Orally Active Protease-Activated Receptor 1 (PAR1) Antagonists Based on Andrographolide” (J Med Chem, 2017); call rule not given here

Key:
Rattus norvegicus [1] = test: Toxicity in Wistar rat assessed as behavioral abnormalities at 5 mg/kg, po measured up to 24 hrs post dose; assay type: organism-based; conditions: in vivo
Summary of the method: (§1)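 Male Wistar rats given 1 mg/kg iv or 5 mg/kg intragastrically. Behaviour observed for abnormalities over the 24 h sampling period.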

Rattus norvegicus [2] = test: Toxicity in Wistar rat assessed as body weight at 5 mg/kg, po measured up to 24 hrs post dose; assay type: organism-based; conditions: in vivo
Plasma [3] = test: Drug metabolism in Wistar rat plasma assessed as [M2-2H] metabolite formation at 5 mg/kg, po administered as single dose measured at 3 hrs post dose by LC-HRMS analysis; assay type: ADME, organism-based; conditions: in vivo
Summary of the method: (§2)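 Rats dosed orally at 10 mg/kg or 5 mg/kg. Plasma taken at 3.0 h after dosing. Parent and metabolites detected by extracted ion chromatograms.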

Plasma [4] = test: Drug metabolism in Wistar rat plasma assessed as [M2+O] metabolite formation at 5 mg/kg, po administered as single dose measured at 3 hrs post dose by LC-HRMS analysis; assay type: ADME, organism-based; conditions: in vivo; summary of the method: as §2
Plasma [5] = test: Drug metabolism in Wistar rat plasma assessed as [M2+O-2H] metabolite formation at 5 mg/kg, po administered as single dose measured at 3 hrs post dose by LC-HRMS analysis; assay type: ADME, organism-based; conditions: in vivo; summary of the method: as §2
Platelet = test: Effect on ADP-stimulated platelet aggregation in human platelet-rich plasma up to 10 uM preincubated for 20 mins followed by ADP stimulation measured after 5 mins by aggregometric analysis; assay type: ADME, cell-based
Summary of the method: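 Human platelet-rich plasma stimulated with TRAP 15 µM, ADP 10 µM or collagen 5 µg/mL. ADP and collagen tests went up to 10 µM compound. Three separate experiments per agonist. Mean IC50 taken from IC50s of the independent experiments; values given as median ± SD.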

Cavia porcellus [6] = test: In vivo antagonist activity at PAR1 in guinea pig assessed as inhibition of TRAP-stimulated platelet aggregation at 10 mg/kg, po pretreated for 2 hrs followed by TRAP stimulation measured after 5 mins; assay type: functional
Cavia porcellus [7] = test: In vivo antagonist activity at PAR1 in guinea pig assessed as inhibition of thrombin-stimulated platelet aggregation at 10 mg/kg, po pretreated for 2 hrs followed by thrombin stimulation measured after 5 mins; assay type: functional
[8] = tested on: collagen-stimulated platelet aggregation; test: Toxicity in guinea pig assessed as inhibition of collagen-stimulated platelet aggregation at 10 mg/kg, po pretreated for 2 hrs followed by collagen stimulation measured after 5 mins; assay type: organism-based, Cavia porcellus; conditions: in vivo
Cavia porcellus [9] = test: In vivo antagonist activity at PAR1 in guinea pig assessed as inhibition of TRAP-stimulated platelet aggregation at 30 mg/kg, po pretreated for 2 hrs followed by TRAP stimulation measured after 5 mins; assay type: functional
Cavia porcellus [10] = test: In vivo antagonist activity at PAR1 in guinea pig assessed as inhibition of thrombin-stimulated platelet aggregation at 30 mg/kg, po pretreated for 2 hrs followed by thrombin stimulation measured after 5 mins; assay type: functional
[11] = tested on: ADP-stimulated platelet aggregation; test: Toxicity in guinea pig assessed as inhibition of ADP-stimulated platelet aggregation at 30 mg/kg, po pretreated for 2 hrs followed by ADP stimulation measured after 5 mins; assay type: organism-based, Cavia porcellus; conditions: in vivo
Rattus norvegicus [12] = test: Toxicity in Wistar rat assessed as behavioral abnormalities at 1 mg/kg, iv measured up to 24 hrs post dose; assay type: organism-based; conditions: in vivo; summary of the method: as §1
Rattus norvegicus [13] = test: Toxicity in Wistar rat assessed as body weight at 1 mg/kg, iv administered as bolus dose measured up to 24 hrs post dose; assay type: organism-based; conditions: in vivo
Summary of the method: (§3)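 Male Wistar rats, n = 6 per group, given 1 mg/kg intravenously or 5 mg/kg intragastrically. Blood concentrations followed over 24 h. Non-compartmental analysis; values as median ± SD. Bioavailability from oral versus intravenous exposure.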

Rattus norvegicus [14] = test: AUMC (0 to infinity) in Wistar rat at 1 mg/kg, iv administered as bolus dose measured up to 24 hrs post dose by HPLC-MS/MS analysis; assay type: ADME, organism-based; conditions: in vivo; summary of the method: as §3
[15] = MRT (0 to infinity) in Wistar rat at 1 mg/kg, iv administered as bolus dose measured up to 24 hrs post dose by HPLC-MS/MS analysis; assay type: ADME, organism-based; conditions: in vivo; summary of the method: as §3
Rattus norvegicus [16] = test: VRT (0 to infinity) in Wistar rat at 1 mg/kg, iv administered as bolus dose measured up to 24 hrs post dose by HPLC-MS/MS analysis; assay type: ADME, organism-based; conditions: in vivo
[17] = Apparent terminal half life in Wistar rat at 1 mg/kg, iv administered as bolus dose measured up to 24 hrs post dose by HPLC-MS/MS analysis; assay type: ADME, organism-based; conditions: in vivo, read-out: betat1/2(app) (converted); summary of the method: as §3
[18] = Tmax in Wistar rat at 1 mg/kg, iv administered as bolus dose measured up to 24 hrs post dose by HPLC-MS/MS analysis; assay type: ADME, organism-based; conditions: in vivo; summary of the method: as §3
[19] = Apparent clearance in Wistar rat at 1 mg/kg, iv administered as bolus dose measured up to 24 hrs post dose by HPLC-MS/MS analysis; assay type: ADME, organism-based; conditions: in vivo, read-out: CL(app) (converted); summary of the method: as §3
[20] = Apparent volume of distribution in Wistar rat at 1 mg/kg, iv administered as bolus dose measured up to 24 hrs post dose by HPLC-MS/MS analysis; assay type: ADME, organism-based; conditions: in vivo, read-out: Vd(app); summary of the method: as §3
[21] = Cmax in Wistar rat at 1 mg/kg, iv administered as bolus dose measured up to 24 hrs post dose by HPLC-MS/MS analysis; assay type: ADME, organism-based; parameters: dose 1 mg/kg, route intravenous; conditions: in vivo; summary of the method: as §3
[22] = AUC (0 to infinity) in Wistar rat at 5 mg/kg, po measured up to 24 hrs post dose by HPLC-MS/MS analysis; assay type: ADME, organism-based; parameters: dose 5 mg/kg, time infinity, route oral; conditions: in vivo
Summary of the method: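 Male Wistar rats, n = 6 per group, dosed intragastrically at 5 mg/kg or intravenously at 1 mg/kg. Blood concentrations followed over 24 h. Parameters from non-compartmental analysis, reported as median ± SD.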

Rattus norvegicus [23] = test: AUMC (0 to infinity) in Wistar rat at 5 mg/kg, po measured up to 24 hrs post dose by HPLC-MS/MS analysis; assay type: ADME, organism-based; conditions: in vivo; summary of the method: as §3
[24] = Apparent terminal half life in Wistar rat at 5 mg/kg, po measured up to 24 hrs post dose by HPLC-MS/MS analysis; assay type: ADME, organism-based; conditions: in vivo, read-out: betat1/2(app) (converted); summary of the method: as §3
[25] = Tmax in Wistar rat at 5 mg/kg, po measured up to 24 hrs post dose by HPLC-MS/MS analysis; assay type: ADME, organism-based; conditions: in vivo; summary of the method: as §3
Rattus norvegicus [26] = test: Apparent volume of distribution in Wistar rat at 5 mg/kg, po measured up to 24 hrs post dose by HPLC-MS/MS analysis; assay type: ADME, organism-based; conditions: in vivo; summary of the method: as §3
[27] = Cmax in Wistar rat at 5 mg/kg, po measured up to 24 hrs post dose by HPLC-MS/MS analysis; assay type: ADME, organism-based; parameters: dose 5 mg/kg, route oral; conditions: in vivo; summary of the method: as §3
[28] = Oral bioavailability in Wistar rat at 5 mg/kg measured up to 24 hrs post dose by HPLC-MS/MS analysis; assay type: ADME, organism-based; conditions: in vivo; summary of the method: as §3
Plasma [29] = test: Stability in Wistar rat assessed as parent compound level in plasma at 5 mg/kg, po administered as single dose measured at 3 hrs post dose by LC-HRMS analysis; assay type: ADME, organism-based; conditions: in vivo; summary of the method: as §2

CC1CC[C@@H]2C(C)(C)[C@H](O)CC[C@@]2(C)[C@@H]1/C=C/c1ccc(-c2cccc(F)c2)cn1 (single isomer, unassigned)
Activity (Rattus norvegicus [1]): Non-Toxic | Activity (Rattus norvegicus [2]): 224 g | Drug metabolism (Plasma [3]): Metabolite_Detected | Drug metabolism (Plasma [4]): Metabolite_Detected | Drug metabolism (Plasma [5]): Metabolite_Detected | Activity (Platelet): Non-Toxic | inhibition in vivo at 10 mg/kg (Cavia porcellus [6]): 87.6% | inhibition in vivo at 10 mg/kg (Cavia porcellus [7]): 66.9% | inhibition at 5 min [8]: 5.5% | inhibition in vivo at 30 mg/kg (Cavia porcellus [9]): 98.7% | inhibition in vivo at 30 mg/kg (Cavia porcellus [10]): 99.8% | inhibition at 5 min [11]: 4.5% | Activity (Rattus norvegicus [12]): Non-Toxic | Activity (Rattus norvegicus [13]): 226 g | AUMC (Rattus norvegicus [14]): 1135 ng·h/mL | MRT inf [15]: 2 h | VRT (Rattus norvegicus [16]): 7.6 ha2 | half-life [17]: 2 h | Tmax [18]: 1.2 min | clearance [19]: 31.7 mL/min/kg | Vd [20]: 5.7 L/kg | Cmax [21]: 1730 ng/mL | AUC(0-inf) [22]: 1450 ng·h/mL | AUMC (Rattus norvegicus [23]): 8382 ng·h/mL | half-life [24]: 3.1 h | Tmax [25]: 2.5 h | Vd(app) (Rattus norvegicus [26]): 20 L/kg | Cmax [27]: 229 ng/mL | bioavailability [28]: 52.5% | Stability (Plasma [29]): Stable
